Bioassay records: PubChem, Sanford-Burnham Center for Chemical Genomics
In the library only some 2.3% were active in any assay of this set; here they are far more common.
LMPTP inh – LMPTP phosphatase inhibitors, primary screen, biochemical, fluorescence intensity, uHTS. Low molecular weight phosphotyrosine protein phosphatase (Homo sapiens), P24666. recombinant LMPTP-A, OMFP fluorogenic substrate. 0.22% of 360,000 active. inhibition, % at 20 µM;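 active means compounds that cut the enzyme signal by at least half of the control window in the single-dose screen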;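 further: plate controls were DMSO wells with enzyme plus substrate for no effect and substrate without enzyme for full effect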
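material = LMPTP-A | quantity = 0.625 nM enzyme | reagent = OMFP substrate, 400 µM final | buffer or medium = Bis-Tris pH 6.0, DTT, detergent | detection = endpoint fluorescence intensity from OMFP dephosphorylation | dosing = single 20 µM dose | read-out basis = % inhibition relative to no-enzyme and uninhibited control wells | control set = no-enzyme and uninhibited controls | timing = 50 min at room temperature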
SUMO1-SIM PPI – modulators of SUMO1 protein-protein interactions, primary screen, biochemical, uHTS | 0.33% of 360,000 active | SUMO1 binding to a labelled peptide, TR-FRET, 1 h | inhibition, % at 20 µM | Small ubiquitin-related modifier 1 (Homo sapiens), P63165 | AID 602429, 2012; in the data active means inhibition above about 37%
DNMT1 block – human DNMT1 methyltransferase inhibitors, primary screen, biochemical, molecular beacon, fluorescence, HinP1I cleavage, uHTS. 0.83% of 360,000 active. DNA (cytosine-5)-methyltransferase 1 (Homo sapiens), P26358. inhibition (reported as % activation of signal), % at 10 µM. AID 588458, 2011; in the data active means inhibition above about 50%
Scp-1 inhibitor – Scp-1 phosphatase inhibitors, primary screen, biochemical, colorimetric, uHTS; inhibition, % at 20 µM; Carboxy-terminal domain RNA polymerase II polypeptide A small phosphatase 1 (Homo …; 0.88% of 340,000 active; Recombinant Scp1, phosphopeptide, malachite green phosphate absorbance;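 active means inhibition above about 50% at 20 µM, limit read from the data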;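 further: plate controls were DMSO wells with enzyme for no effect and wells lacking enzyme for full effect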
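Test system: SCP-1 catalytic domain; Buffer or medium: Acidic Tris acetate buffer with magnesium and detergent; Also added: Phosphorylated 17-residue peptide substrate; Compound: single 20 µM dose, 1% DMSO; Schedule: enzyme reaction 45 min at room temperature, colour 5 min, stabilisation 30 min; Signal: Phosphate-binding colour reagent, absorbance read at 630 nm.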
Rpn11 block – Rpn11 (PSMD14) deubiquitinase inhibitors, primary screen, biochemical, fluorescence polarization, uHTS; 0.59% of 360,000 active; inhibition, % at 20 µM; 26S proteasome non-ATPase regulatory subunit 14 (Homo sapiens), O00487; human 26S proteasome, Ub4-pepOG fluorescence polarization; 20S core pre-blocked with epoxomicin;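 active means inhibition at 20 µM, scaled to each plate's controls, above about 33%, limit read from the data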
STEP inh – STEP phosphatase inhibitors, primary screen, biochemical, fluorescence intensity, uHTS; Tyrosine-protein phosphatase non-receptor type 5 (Homo sapiens), P54829; recombinant STEP, OMFP fluorogenic substrate; AID 588621, 2011; inhibition, % at 20 µM; 0.25% of 360,000 active;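 active means inhibition at 20 µM, scaled per plate between control wells, above about 37%, limit read from the data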;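 further: 0% = DMSO with enzyme and substrate and 100% = substrate only without enzyme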
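System: STEP (striatal-enriched tyrosine phosphatase) enzyme, cell-free; medium: Bis-Tris pH 6.0 buffer with DTT, detergent; dosing: 20 µM, 1% DMSO; times: reaction 20 min, ambient temperature; detection: fluorescence, 480/540 nm; read-out basis: normalized % inhibition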
Beacon interf DR – spectral interference with molecular beacon fluorescence, dose response, artefact control for DNMT1 inhibitor project, biochemical, fluorescent molecular beacon; shares compounds with DNMT1 block; spectral interference counter-screen; IC50, µM; 200 tested, under 10 active; AID 602382, 2012; call rule not given here
DNMT1 inh conf – DNMT1 methyltransferase inhibitor retest, confirmation, biochemical, molecular beacon, fluorescence, single concentration. shares compounds with DNMT1 block. DNMT1 molecular beacon HinP1I cleavage. inhibition, % at 10 µM. 8% of 2,300 active. AID 602385, 2012;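 active means average inhibition of at least 30% in the single-concentration confirmation test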
DNMT1 interf – shows spectral interference in the DNMT1 beacon assay; shares compounds with DNMT1 block; DNMT1 molecular beacon spectral interference counterscreen, fluorescence 485/520; activation (fluorescence interference), % at 10 µM; 1% of 2,300 active;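 active means activation of at least 30% at 10 µM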;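 further: DNMT1 catalytic domain with a HinP1I cleavage step and a FAM/dabcyl DNA beacon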
Rpn11 confirm – Rpn11 (PSMD14) deubiquitinase inhibitors, confirmation, biochemical, fluorescence polarization, single concentration; inhibition, % at 20 µM; purified human 26S proteasome, Ub4-pepOG fluorescence polarization; proteasome pretreated with epoxomicin; 29% of 1,900 active; shares compounds with Rpn11 block
MMP-2 counter – MMP-2 enzyme inhibition, confirmation, counter-screen for RPN11 inhibitor project, biochemical, fluorescence, single concentration; AID 602330, 2012; recombinant MMP-2, FRET peptide cleavage fluorescence; shares compounds with Rpn11 block; 4% of 1,900 active; inhibition, % at 20 µM;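 further: human MMP-2 activated beforehand with APMA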
Thrombin FP – bovine thrombin protease inhibition, confirmation, counter-screen for Rpn11 inhibitor project, biochemical, fluorescence polarization, single concentration; shares compounds with Rpn11 block; bovine thrombin cleavage of Ub4-pepOG; inhibition, % at 20 µM; 13% of 1,900 active;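 active means mean inhibition at least 40% at 20 µM, or signal 3 deviations below plate average, so some actives read negative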;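 further: plate controls were thrombin with DMSO for no effect and buffer wells lacking thrombin for full effect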
Target sequence (P00735 whole entry, looked up): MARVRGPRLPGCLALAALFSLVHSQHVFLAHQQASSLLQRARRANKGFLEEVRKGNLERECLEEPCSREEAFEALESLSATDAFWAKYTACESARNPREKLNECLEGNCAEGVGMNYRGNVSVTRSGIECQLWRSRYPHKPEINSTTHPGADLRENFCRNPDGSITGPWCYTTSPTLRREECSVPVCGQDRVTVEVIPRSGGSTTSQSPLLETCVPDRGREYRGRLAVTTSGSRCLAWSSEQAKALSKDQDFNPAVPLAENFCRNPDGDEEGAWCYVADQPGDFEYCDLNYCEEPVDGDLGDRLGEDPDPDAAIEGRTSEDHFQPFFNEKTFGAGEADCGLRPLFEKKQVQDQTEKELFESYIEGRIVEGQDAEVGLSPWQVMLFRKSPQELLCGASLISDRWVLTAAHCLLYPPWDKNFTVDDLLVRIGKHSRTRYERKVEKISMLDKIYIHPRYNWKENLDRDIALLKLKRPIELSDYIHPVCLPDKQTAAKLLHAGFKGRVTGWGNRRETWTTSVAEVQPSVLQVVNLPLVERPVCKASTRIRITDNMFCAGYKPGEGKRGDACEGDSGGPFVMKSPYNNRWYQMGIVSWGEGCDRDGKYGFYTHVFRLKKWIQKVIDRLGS
Starred values were filed as active, the others as inactive; x = no result shown; + = active, no number. Unless noted, no stated cut-off is given here; in the data, active means inhibition above about 40%; inactive means the rest.

SMILES	LMPTP inh	SUMO1-SIM PPI	DNMT1 block	Scp-1 inhibitor	Rpn11 block	STEP inh	DNMT1 inh conf	DNMT1 interf	Rpn11 confirm	MMP-2 counter	Thrombin FP	others
CCS(=O)(=O)C1=NN2C(=N)/C(=C\c3ccc(SCc4ccco4)o3)C(=O)N=C2S1	42	50*	99*	77*	+	14	50*	1	122*	11	49*	Beacon interf DR=>99
COc1ccc(C(=O)Nc2ccc(N3CCCC3)cc2)cc1	40	5	86*	-9	43*	5	4	1	13	-10	-6
NC(=O)C(=O)N/N=C/c1c2ccccc2cc2ccccc12	1	-11	6	2	41*	-1	x	x	12	-31	-9
Cc1ccc(CNC(=O)c2nnn(CC(=O)Nc3cc(C)cc(C)c3)c2N)cc1	14	3	56*	-1	58*	-2	-2	0	51*	-31	-13
CC(=O)c1sc(NC(=O)CCCOc2ccc(Cl)cc2)nc1C	38	-2	21	42	77*	22	x	x	12	14	-9
CN(C)C(=O)c1cccc(-c2cnc3c(NC=O)cc(-c4ccccc4F)cn23)c1	-1	-3	0	x	-1	0	x	x	x	x	x
COc1ccc(NC(=O)CCCn2nc(C)c3c(C)n(-c4ccccc4)nc3c2=O)cc1	-2	2	3	-6	-4	2	x	x	x	x	x
CCc1c(Cl)nc(N)nc1Nc1ccccc1C	0	-1	75*	-10	76*	-3	1	2	-31	-14	-19
Clc1ccc(-c2cn(-c3nc4ccccc4s3)nn2)cc1	0	-18	x	x	x	x	x	x	x	x	x
COc1ccc(N=Cc2oc3ccc4ccccc4c3c2O)cc1	11	-15	60*	40	56*	20	4	2	60*	-42	21
CCOC(=O)C1=C(C)N=c2s/c(=C/c3ccc(OCC(=O)O)c(OC)c3)c(=O)n2C1c1ccc(Cl)cc1 (stereo unspecified)	3	7	58*	51*	53*	36	59*	-1	93*	-10	-7	Beacon interf DR=>99
Cc1nn(C)cc1CN(C)C(=O)CCc1nnc(CCC2CCCCC2)o1	-1	2	12	-5	4	0	x	x	x	x	x
C[C@H](NC(=O)C1CCN(S(=O)(=O)c2ccccc2)CC1)C(=O)NCc1ccc(Cl)c(Cl)c1	-1	-1	0	-2	-6	-1	x	x	x	x	x
CCCn1c(SCc2nc3sc(C)c(C)c3c(=O)[nH]2)nc2ccccc2c1=O	0	1	54*	-7	41*	4	0	-4	30	4	20
O=[N+]([O-])c1ccc(/C=N/Nc2ccnc3cc(Cl)ccc23)o1	8	-17	20	-1	50*	0	x	x	39	-15	16
COc1ccc(/C=C2\Oc3cc(OCC(N)=O)ccc3C2=O)cc1OC	0	-30	-8	-4	8	2	x	x	x	x	x
C=CCOC(=O)c1cc(-c2ccc(/C=C3\C(=O)NC(=O)C(C#N)=C3C)o2)ccc1Cl	23	43*	105*	87*	58*	4	97*	-3	37	14	31	Beacon interf DR=>99
O=C1c2ccccc2-c2c1c1ccccc1c(=O)n2-c1ccccc1	0	-3	50	-16	-6	0	2	4	x	x	x
COCCN(CC(=O)Nc1cccc(C)c1C)C(=O)c1oc2c(Cl)cccc2c1C	1	1	-11	-10	6	2	x	x	x	x	x
CC(=O)c1c(C)[nH]c(C(=O)CN2C(=O)NC(CCc3ccccc3)C2=O)c1C (stereo unspecified)	-1	2	-4	-4	7	1	x	x	x	x	x
NC(=O)c1sc2nc3c(c(-c4ccco4)c2c1N)CCCC3	0	-10	0	0	1	4	x	x	x	x	x
O=C(NC(=S)NCCC1=CCCCC1)c1cncc(Br)c1	2	-1	-5	-11	2	-2	x	x	x	x	x
O=C(COC(=O)CCN1C(=O)/C(=C\C=C\c2ccccc2)SC1=S)Nc1ccc(Br)cc1	4	-3	67*	-15	59*	3	3	5	23	-13	-32
COc1ccc(CCn2c(O)cc3nn(-c4nc5ccccc5s4)c(=O)c-3c2C)cc1	53*	14	79*	62*	55*	11	11	44*	8	-6	16
O=C(N/N=C/c1ccc(Br)cc1)c1ccc(NC(=O)c2ccccc2)cc1	21	11	74*	16	140*	9	-1	-6	-1	-24	-10
COc1cc(/C=C(\CC(=O)O)c2nc3ccccc3s2)ccc1OCC(=O)Nc1ccccc1F	1	-1	-1	-8	4	4	x	x	x	x	x
